Published values pooled from the literature.
Each line is one published result; the experiments were not run side by side.
Target: RAF proto-oncogene serine/threonine-protein kinase (RAF1, Homo sapiens, UniProt P04049)

SMILES	observed	action	technique	concentration	measurement	value
C=CC(=O)N1CCC([C@@H]2CCNc3c(C(N)=O)c(-c4ccc(Oc5ccccc5)cc4)nn32)CC1	enzyme activity	inhibitor		1 µM	inhibition	0%
Cc1ccc(NC(=O)c2ccnc(C(F)(F)F)c2)cc1-c1cc(OCCO)nc(N2CCOCC2)c1	binding		competition with immobilised ligand	1 µM	remaining binding	1.2%
C#Cc1cnc(Nc2ccnc(CO)c2)nc1Nc1ccccc1S(C)(=O)=NC#N (stereo not shown)	cell-free assay			1 µM	remaining signal	85%
COc1ccc2[nH]c3c4[nH]c5ccc(OC)cc5c4c4c(c3c2c1)C(=O)NC4=O	binding		competition with immobilised ligand	1 µM	remaining binding	100%
N#Cc1ccc(NC(=O)Nc2ccccc2)cc1	cell-free assay		competition with immobilised ligand	25 µM	remaining binding	98%
Cc1cc(O)c(-c2ccc([C@@H](C)CN(C)C)cc2)c2c1[nH]c(=O)c1sccc12	enzyme activity	inhibitor		0.1 µM	inhibition	7.07%
COc1ccc2oc(-c3ccc4nc(N)oc4c3)c/c(=N\c3ccccc3NC(=O)CCN)c2c1	binding			1 µM	remaining binding	104%
CO[C@@H]1[C@H](N(C)C(=O)c2ccccc2)C[C@H]2O[C@]1(C)n1c3ccccc3c3c4c(c5c6ccccc6n2c5c31)C(=O)NC4	enzyme activity	inhibitor		1 µM	inhibition	0%
C#Cc1cc(-c2cc(Nc3nc(N[C@@H](C)c4ccc(F)cn4)ncc3Cl)n[nH]2)ccc1C=O	enzyme activity	inhibitor		0.2 µM	inhibition	13.8%
CCCCC(=O)Nc1ccc(-c2ccc3ncn(CCC)c(=O)c3c2)cn1	binding		competition with immobilised ligand	0.5 µM	remaining binding	80%
